As a reminder, the pIC50 is −log10 of the IC50, conventionally taken in molar units.

pIC50: −log10 of the molar value. Calls of active or inactive are those of the source. The rule behind the calls is not given here. Where only a bound is given, the exact number is not on record here.

Data set [1] relates to ACHN. The experiment in a line: Sensitization of TRAIL-induced apoptosis in human ACHN cells assessed as reduction in cell viability preincubated for 2 hrs followed by addition of TRAIL measured after 18 hrs by MTS assay. In kind it is functional, cell-based. The gist of the method:
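ACHN cells were seeded at 5000/well and rested overnight at 37 °C, in RPMI with 5% FCS, glutamine, NEAA, pyruvate, HEPES and 2-mercaptoethanol. Compound pretreatment ran 2 h, then TRAIL was added to 50 ng/mL for 18 h at 37 °C. Viability was read by MTS (2 h, A490). IC50 values (cell number reduced 50%) came from dose-response curves; triplicates, at least 3 independent experiments, ± SD.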
(Formazan colour is commonly taken as a measure of viable cells.)

The test system of data set [2] is ACHN. The experiment in a line: Cytotoxicity in human ACHN cells assessed as reduce cell number after 48 hrs by MTS assay. In kind it is cell-based. The gist of the method:
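ACHN cells exposed to compound for 48 h at 37 °C; viable cell number by MTS read-out. Triplicate determinations; IC50 (concentration reducing cell number by 50%) from 3 independent experiments, ± SD.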

Data set [3] deals with ACHN. The experiment in a line: Reduction cFLIP level in human ACHN cells at 500 nM after 18 hrs by Western blot analysis. In kind it is functional, cell-based. The gist of the method:
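ACHN cells (RPMI, 5% FBS) plated 1.5×10^6/well, grown overnight at 37 °C, then exposed to compound at 500 nM for 18 h. Lysed in RIPA with protease/phosphatase inhibitors and zVAD-FMK; 20 μg protein per lane immunoblotted with anti-FLIP (7F10); GAPDH as loading control.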

A short description of data set [4]: Glutathione reactivity in DMSO assessed as formation of MIchael adduct with GSH at pH 7.4 after 24 hrs in presence of NAC by HPLC method. The gist of the method:
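Withanolide (2.12 μM in DMSO, 0.5 mL) mixed with equal volume of 4.24 μM GSH or NAC solution at pH 7.4, 37 °C. Aliquots taken at 0, 0.5, 2, 4, 8, 24 h, stored −80 °C; unreacted withanolide quantified by C18 HPLC (H2O with 40 mM NH4OAc–MeOH gradient, UV 230 nm) using peak area.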

Turning to `CC(=O)OC[C@]12CC[C@H]3[C@@H](C[C@H]4O[C@]45C[C@@H](N=[N+]=[N-])CC(=O)[C@]35C)[C@]1(O)CC[C@@]2(O)[C@@](C)(O)[C@H]1CC(C)=C(C)C(=O)O1`, in data set [1], the pIC50 was 6.60.

Consider `CC(=O)OC[C@]12CC[C@H]3[C@@H](C[C@H]4O[C@]45CCCC(=O)[C@]35C)[C@]1(O)CC[C@@]2(O)[C@@](C)(O)[C@H]1CC(C)=C(C)C(=O)O1`, for which, in data set [1], the negative-log IC50 (pIC50) is below 5.40.

As to `CC(=O)OC[C@]12CC[C@H]3[C@@H](CC=C4CC=CC(=O)[C@@]43C)[C@]1(O)[C@@H](OC(C)=O)C[C@@]2(O)[C@@](C)(O)[C@H]1CC(C)=C(CO)C(=O)O1`, the pIC50 in data set [1] is below 5.40.

For `CC(=O)OCC1=C(C)C(=O)O[C@@H]([C@](C)(O)[C@]2(O)C[C@H](OC(C)=O)[C@@]3(O)[C@@H]4CC=C5CC=CC(=O)[C@]5(C)[C@H]4CC[C@@]32COC(C)=O)C1`, in data set [1], the negative logarithm of the IC50 (pIC50) was below 5.40.

With `CC1=C(C)C(=O)O[C@@H]([C@](C)(O)[C@]2(O)CC[C@@]3(O)[C@@H]4C[C@H]5O[C@]56[C@@H](O)[C@@H](N=[N+]=[N-])CC(=O)[C@]6(C)[C@H]4CC[C@]23C)C1`, in data set [1], the pIC50 was 5.74.

Take `CC(=O)OC[C@]12CC[C@H]3[C@@H](CC=C4C[C@@H](OS(=O)(=O)O)CC(=O)[C@@]43C)[C@]1(O)[C@@H](OC(C)=O)C[C@@]2(O)[C@@](C)(O)[C@H]1CC(C)=C(C)C(=O)O1`: the pIC50 in data set [1] was below 5.40.

Regarding `COC(=O)O[C@H]1C=CC(=O)[C@]2(C)[C@H]3CC[C@]4(C)[C@](O)([C@@](C)(O)[C@H]5CC(C)=C(C)C(=O)O5)CC[C@@]4(O)[C@@H]3C[C@H]3O[C@]132`, in data set [2], the Activity entry is reported as “Toxic”. Moreover, the outcome in data set [3] and in data set [4] was Active. Also, the pIC50 in data set [1] was 6.95.

Turning to `CC(=O)OC[C@]12CC[C@H]3[C@@H](C[C@H]4O[C@]45CC=CC(=O)[C@]35C)[C@]1(O)[C@@H](O)C[C@@]2(O)[C@@](C)(O)[C@H]1CC(C)=C(C)C(=O)O1`, the pIC50 in data set [1] was below 5.40.

Turning to `CO[C@H]1CC(=O)[C@]2(C)[C@H]3CC[C@]4(COC(C)=O)[C@](O)([C@@](C)(O)[C@H]5CC(C)=C(C)C(=O)O5)CC[C@@]4(O)[C@@H]3C[C@H]3O[C@]32C1`, the pIC50 in data set [1] is below 5.40.

Consider `CC(=O)OC[C@]12CC[C@H]3[C@@H](C[C@@H]4O[C@@]45CC=CC(=O)[C@]35C)[C@]1(O)CC[C@@]2(O)[C@@](C)(O)[C@H]1CC(C)=C(C)C(=O)O1`, for which the result in data set [4] was inactive. For the same molecule, the pIC50 in data set [1] is below 5.40.

As to `CC(=O)OC[C@]12CC[C@H]3[C@@H](CC=C4CC=CC(=O)[C@@]43C)[C@]1(O)[C@@H](OC(C)=O)C[C@@]2(O)[C@@](C)(O)[C@H]1CC(C)=C(C)C(=O)O1`, the pIC50 in data set [1] is below 5.40.

In the case of `CC(=O)OC[C@]12CC[C@H]3[C@@H](C[C@H]4O[C@]45CC=CC(=O)[C@]35C)[C@]1(O)CC[C@@]2(O)[C@@](C)(O)[C@H]1C[C@]2(C)O[C@]2(C)C(=O)O1`, in data set [1], the pIC50 is 5.90.

Consider `CC1=C(C)C(=O)O[C@@H]([C@](C)(O)[C@]2(O)CC[C@@]3(O)[C@@H]4C[C@H]5O[C@]56C(=O)C=CC(=O)[C@]6(C)[C@H]4CC[C@]23C)C1`, for which the pIC50 in data set [1] is below 5.40.

Turning to `CC1=C(C)C(=O)O[C@@H]([C@](C)(O)[C@]2(O)CC[C@@]3(O)[C@@H]4C[C@H]5O[C@]56CCCC(=O)[C@]6(C)[C@H]4CC[C@]23CO)C1`, the negative logarithm of the IC50 (pIC50) in data set [1] was below 5.40.

Turning to `CC(=O)OC[C@]12CC[C@H]3[C@@H](CC=C4C[C@@H](OS(=O)(=O)O)CC(=O)[C@@]43C)[C@]1(O)CC[C@@]2(O)[C@@](C)(O)[C@H]1CC(C)=C(C)C(=O)O1`, in data set [1], the negative-log IC50 (pIC50) is below 5.40.

For the molecule `CC(=O)OC[C@]12CC[C@H]3[C@@H](CC=C4CC=CC(=O)[C@@]43C)[C@]1(O)[C@@H](OC(C)=O)C[C@@]2(O)[C@@](C)(O)[C@H]1CC(CO)=C(C)C(=O)O1`, the negative-log IC50 (pIC50) in data set [1] was below 5.40.

As for `CC(=O)O[C@@H]1C=CC(=O)[C@]2(C)[C@H]3CC[C@]4(C)[C@](O)([C@@](C)(O)[C@H]5CC(C)=C(C)C(=O)O5)CC[C@@]4(O)[C@@H]3C[C@H]3O[C@]132`, the Activity entry in data set [2] is on record as “Toxic”. Moreover, the outcome in data set [4] was Active. The negative logarithm of the IC50 (pIC50) in data set [1] is 7.05.

With `CC(=O)OC[C@]12CC[C@H]3[C@@H](C[C@H]4O[C@]45CC=CC(=O)[C@]35C)[C@]1(O)[C@@H](OC(C)=O)C[C@@]2(O)[C@@](C)(O)[C@H]1CC(C)=C(C)C(=O)O1`, in data set [1], the negative logarithm of the IC50 (pIC50) is below 5.40.

Take `CC(=O)OC[C@]12CC[C@H]3[C@@H](CC=C4CC=CC(=O)[C@@]43C)[C@]1(O)[C@@H](OC(C)=O)C[C@@]2(O)[C@@](C)(O)[C@H]1CC(C)=C(CO[C@@H]2O[C@H](CO)[C@@H](O)[C@H](O)[C@H]2O)C(=O)O1`: in data set [1], the negative logarithm of the IC50 (pIC50) is below 5.40.

Turning to `CC1=C(C)C(=O)O[C@@H]([C@](C)(O)[C@]2(O)CC[C@@]3(O)[C@@H]4CC=C5[C@H](O)C=CC(=O)[C@]5(C)[C@H]4CC[C@]23C)C1`, the negative logarithm of the IC50 (pIC50) in data set [1] was 6.55.

For `CC(=O)OC[C@]12CC[C@H]3[C@@H](C[C@H]4O[C@]45C[C@@H](n4ccnc4)CC(=O)[C@]35C)[C@]1(O)CC[C@@]2(O)[C@@](C)(O)[C@H]1CC(C)=C(C)C(=O)O1`, the pIC50 in data set [1] was 6.79.

On to `CC(=O)OC[C@]12CC[C@H]3[C@@H](CC=C4CC=CC(=O)[C@@]43C)[C@]1(O)[C@@H](O)C[C@@]2(O)[C@@](C)(O)[C@H]1CC(C)=C(C)C(=O)O1`, for which the negative logarithm of the IC50 (pIC50) in data set [1] was below 5.40.

In the case of `CC1=C(C)C(=O)O[C@@H]([C@](C)(O)[C@]2(O)CC[C@@]3(O)[C@@H]4C[C@H]5O[C@]56[C@@H](OC(=O)n5ccnc5)C=CC(=O)[C@]6(C)[C@H]4CC[C@]23C)C1`, in data set [1], the negative-log IC50 (pIC50) is 6.63.

Turning to `CC(=O)O[C@H]1C=CC(=O)[C@]2(C)[C@H]3CC[C@]4(C)[C@](O)([C@@](C)(O)[C@H]5CC(C)=C(C)C(=O)O5)CC[C@@]4(O)[C@@H]3C[C@H]3O[C@]132`, the Activity result in data set [2] is recorded as “Toxic”. Moreover, the result in data set [3] and in data set [4] was Active. In data set [1], the negative logarithm of the IC50 (pIC50) was 7.12.

As to `CC(=O)OC[C@]12CC[C@H]3[C@@H](C[C@@H]4O[C@@]45CC=CC(=O)[C@]35C)[C@]1(O)[C@@H](O)C[C@@]2(O)[C@@](C)(O)[C@H]1CC(C)=C(C)C(=O)O1`, in data set [1], the pIC50 was 5.78.

Turning to `CC1=C(C)C(=O)O[C@@H]([C@](C)(O)[C@]2(O)CC[C@@]3(O)[C@@H]4C[C@H]5O[C@]56[C@@H](O)C=CC(=O)[C@]6(C)[C@H]4CC[C@]23C)C1`, the Activity entry in data set [2] is reported as “Toxic”. The result in data set [4] was Active. The negative logarithm of the IC50 (pIC50) in data set [1] is 6.25.

As for `CC1=C(C)C(=O)O[C@@H]([C@](C)(O)[C@]2(O)CC[C@@]3(O)[C@@H]4C[C@H]5O[C@]56CC=CC(=O)[C@]6(C)[C@H]4CC[C@]23CO)C1`, the negative logarithm of the IC50 (pIC50) in data set [1] was 5.71.

As for `CC(=O)OC[C@]12CC[C@H]3[C@@H](CC=C4CC=CC(=O)[C@@]43C)[C@]1(O)[C@@H](OC(C)=O)C[C@@]2(O)[C@@](C)(O)[C@H]1CC(CO[C@@H]2O[C@H](CO)[C@@H](O)[C@H](O)[C@H]2O)=C(C)C(=O)O1`, the negative-log IC50 (pIC50) in data set [1] is below 5.40.

Take `CC(=O)OC[C@]12CC[C@H]3[C@@H](CC=C4CC=CC(=O)[C@@]43C)[C@]1(O)CC[C@@]2(O)[C@@](C)(O)[C@H]1CC(C)=C(C)C(=O)O1`: the negative logarithm of the IC50 (pIC50) in data set [1] was 6.25.

`CC1=C(C)C(=O)O[C@@H]([C@](C)(O)[C@]2(O)CC[C@@]3(O)[C@@H]4CC=C5C(=O)C=CC(=O)[C@]5(C)[C@H]4CC[C@]23C)C1`: the negative logarithm of the IC50 (pIC50) in data set [1] is 6.77.

Turning to `CC(=O)OC[C@]12CC[C@H]3[C@@H](C[C@@H]4O[C@@]45CC=CC(=O)[C@]35C)[C@]1(O)[C@@H](OC(C)=O)C[C@@]2(O)[C@@](C)(O)[C@H]1CC(C)=C(C)C(=O)O1`, the pIC50 in data set [1] is below 5.40.

Source of the values: ChEMBL document CHEMBL4007460, “17β-Hydroxywithanolides as Sensitizers of Renal Carcinoma Cells to Tumor Necrosis Factor-α Related Apoptosis Inducing Ligand (TRAIL) Mediated Apoptosis: Structure-Activity Relationships” (J Med Chem, 2017).
